In general, MIC refers to the lowest concentration that inhibits growth of the organism.

The results in this text go back to ChEMBL document CHEMBL1158335, “Synthesis and evaluation of some new benzimidazole derivatives as potential antimicrobial agents” (2009).

For assay [1], the system named is Bacillus subtilis. As to the kind of experiment: Antibacterial activity against Bacillus subtilis MTCC 121 at 100 ug/ml after 24 hrs. In kind it is functional, organism-based. The method, boiled down: (§1)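 Organisms grown overnight at 37 °C in buffered glucose broth. A loopful (5 mm diameter) was added to buffered glucose broth containing the test compound and incubated at 37 °C for 24 h. Growth was scored against the untreated control as total inhibition, poor, medium or confluent growth.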

The test system of assay [2] is Bacillus subtilis. As to the kind of experiment: Antibacterial activity against Bacillus subtilis MTCC 121 at 200 ug/ml after 24 hrs. The format is functional, organism-based. Summed up:
as §1

For assay [3], the system named is Bacillus subtilis. As to the kind of experiment: Antibacterial activity against Bacillus subtilis MTCC 121 at 500 ug/ml after 24 hrs. In kind it is functional, organism-based. Summed up:
as §1

In assay [4] the test system is Bacillus subtilis. As to the kind of experiment: Antibacterial activity against Bacillus subtilis MTCC 121 after 24 hrs. The format is functional.
Assay [5] relates to Escherichia coli. As to the kind of experiment: Antibacterial activity against Escherichia coli ATCC 25922 at 1 ug/ml after 24 hrs. The format is functional, organism-based. The method, boiled down: as §1
Assay [6] concerns Escherichia coli. As to the kind of experiment: Antibacterial activity against Escherichia coli ATCC 25922 at 10 ug/ml after 24 hrs. In kind it is functional, organism-based. Summed up:
as §1

The subject of assay [7] is Escherichia coli. The assay can be described thus: Antibacterial activity against Escherichia coli ATCC 25922 at 100 ug/ml after 24 hrs. The format is functional, organism-based. Summed up: as §1
Assay [8] deals with Escherichia coli. As to the kind of experiment: Antibacterial activity against Escherichia coli ATCC 25922 at 200 ug/ml after 24 hrs. In kind it is functional, organism-based. Summed up: as §1
Assay [9] relates to Escherichia coli. As to the kind of experiment: Antibacterial activity against Escherichia coli ATCC 25922 at 500 ug/ml after 24 hrs. In kind it is functional, organism-based. The method, boiled down:
as §1

For assay [10], the system named is Escherichia coli. The assay can be described thus: Antibacterial activity against Escherichia coli ATCC 25922 after 24 hrs. In kind it is functional.
Assay [11] relates to Candida albicans. As to the kind of experiment: Antifungal activity against Candida albicans MTCC 1637 at 30 ug/ml by cup-plate agar diffusion method. In kind it is functional. The following applies: for zone of inhibition at 30 µg/mL: read-out: DIZ. Summed up:
(§2)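 Cup-plate agar diffusion assay against the fungal strains, with amphotericin B as the reference standard.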

The subject of assay [12] is Aspergillus flavus. The assay can be described thus: Antifungal activity against Aspergillus flavus AIIMS isolate at 30 ug/ml by cup-plate agar diffusion method. The format is functional. To be noted: for zone of inhibition at 30 µg/mL: read-out: DIZ. The method, boiled down: as §2
For orientation: Agar diffusion results depend on both activity and mobility in agar.

Assay [13] has as its system Aspergillus niger. The assay can be described thus: Antifungal activity against Aspergillus niger AIIMS isolate at 30 ug/ml by cup-plate agar diffusion method. The format is functional. The following applies: for zone of inhibition at 30 µg/mL: read-out: DIZ. The method, boiled down: as §2
Assay [14] deals with Bacillus subtilis. As to the kind of experiment: Antibacterial activity against Bacillus subtilis MTCC 121 at 1 ug/ml after 24 hrs. The format is functional, organism-based. Summed up:
as §1

For assay [15], the system named is Bacillus subtilis. As to the kind of experiment: Antibacterial activity against Bacillus subtilis MTCC 121 at 10 ug/ml after 24 hrs. The format is functional, organism-based. The method, boiled down:
as §1

Values after ≈ are worked out from the molar mass of the structure shown. Active and inactive are the calls of the source. The calls are words filed in the database; no cut-off is given here.

For `Cc1cccc(/C=N/c2nnc(Cn3c(C)nc4ccccc43)s2)c1`, the inhibition entry in assay [1], in assay [5], in [6], in assay [7], in [8] and in [9] was “inactive” throughout. Further, the inhibition entry in [14] and in [15] was “inactive” throughout. Besides, the outcome in assay [2], in assay [3] and in assay [4] was inactive. For the same molecule, in assay [10], the MIC result was “inactive”. Further, the “diameter of the inhibition zone (DIZ)” value in assay [11], in assay [12] and in [13] was “inactive” each time.

As to `COc1ccccc1C1C(Cl)C(=O)N1c1nnc(Cn2c(C)nc3ccccc32)s1` (centres undefined), the inhibition entry in assay [1], in assay [2], in [5], in [6], in [7] and in assay [8] was “inactive” throughout. Moreover, the inhibition result in assay [9], in assay [14] and in assay [15] was “inactive” each time. Besides, the outcome in [3] was inactive. Moreover, the MIC entry in assay [4] and in [10] was “inactive” each time. Besides, the zone of inhibition at 30 µg/mL in [11], in assay [12] and in assay [13] was less than 10 mm each time.

With `COc1ccccc1/C=N/c1nnc(Cn2c(C)nc3ccccc32)s1`, the inhibition entry in assay [1], in [2], in [5], in [6], in assay [7] and in assay [8] was “inactive” in each case. For the same molecule, the inhibition entry in assay [9], in assay [14] and in assay [15] was “inactive” in each case. The outcome in assay [3] was inactive. Moreover, the MIC result in assay [4] and in assay [10] was “inactive” each time. The results for the zone of inhibition at 30 µg/mL in assay [11], in assay [12] and in assay [13] were 10 mm, 16 mm and 16 mm, respectively.

As for `Cc1ccccc1/C=N/c1nnc(Cn2c(C)nc3ccccc32)s1`, the inhibition entry in assay [2], in assay [3], in assay [7], in assay [8] and in assay [9] was “Active” each time. Besides, the MIC in assay [4] (MTCC 121, 24 h) amounted to 200 µg/mL (≈ 576 µM); in [10] (ATCC 25922, 24 h), 100 µg/mL (≈ 288 µM). Moreover, the inhibition entry in assay [5], in assay [14] and in assay [15] was “inactive” throughout. In addition, the results for the zone of inhibition at 30 µg/mL in [11], in assay [12] and in assay [13] were 10 mm, less than 10 mm and 10 mm, respectively.

Regarding `Cc1nc2ccccc2n1Cc1nnc(/N=C/c2ccccc2Cl)s1`, the inhibition entry in [1], in assay [2], in assay [3], in [7], in assay [8] and in assay [9] was “Active” each time. Moreover, the MIC in assay [4] (MTCC 121, 24 h) is 100 µg/mL (≈ 272 µM); in assay [10] (ATCC 25922, 24 h), 100 µg/mL (≈ 272 µM). The inhibition entry in [5] and in [14] was “inactive” each time. For the same molecule, the “diameter of the inhibition zone (DIZ)” value in assay [11], in [12] and in [13] was “inactive” in each case.

As to `CC1(C)S[C@@H]2[C@H](NC(=O)[C@H](N)c3ccccc3)C(=O)N2[C@H]1C(=O)O` [AMPICILLIN], the inhibition entry in assay [1], in [2], in [3], in assay [6], in [7] and in assay [8] was “Active” in each case. Moreover, the inhibition result in assay [9] and in [15] was “Active” in each case. In addition, the MIC was 10 µg/mL (≈ 28.6 µM) in [4] (MTCC 121, 24 h) and 10 µg/mL (≈ 28.6 µM) in [10] (ATCC 25922, 24 h).

In the case of `Cc1nc2ccccc2n1Cc1nnc(/N=C/c2cccc(O)c2)s1`, the inhibition entry in assay [1], in [2], in assay [5], in assay [6], in assay [7] and in assay [8] was “inactive” throughout. In addition, the inhibition entry in assay [9], in assay [14] and in assay [15] was “inactive” in each case. For the same molecule, the outcome in assay [3] was inactive. Further, the MIC entry in [4] and in [10] was “inactive” each time. Besides, the zone of inhibition at 30 µg/mL in [11] stood at 22 mm; in assay [12] it was 10 mm; in assay [13], 10 mm.

Turning to `Cc1nc2ccccc2n1Cc1nnc(/N=C/c2ccc(Cl)cc2)s1`, the inhibition result in [1], in [2], in assay [5], in [6], in [7] and in assay [8] was “inactive” each time. The inhibition result in assay [9], in assay [14] and in [15] was “inactive” each time. The result in [3] was inactive. In addition, the MIC entry in assay [4] and in assay [10] was “inactive” each time. For the same molecule, the zone of inhibition at 30 µg/mL is 10 mm in assay [11], less than 10 mm in assay [12] and 10 mm in assay [13].

As to `Cc1cccc(C2C(Cl)C(=O)N2c2nnc(Cn3c(C)nc4ccccc43)s2)c1` (centres undefined), the inhibition result in assay [1], in assay [2], in assay [5], in assay [6], in assay [7] and in assay [8] was “inactive” throughout. Besides, the inhibition entry in assay [9], in assay [14] and in [15] was “inactive” each time. The outcome in assay [3] was inactive. Also, the MIC result in [4] and in assay [10] was “inactive” in each case. In addition, the “diameter of the inhibition zone (DIZ)” value in assay [11], in [12] and in assay [13] was “inactive” each time.

As for `Cc1nc2ccccc2n1Cc1nnc(N2C(=O)C(Cl)C2c2ccc(Cl)cc2)s1` (centres undefined), the inhibition entry in [1], in assay [2], in assay [5], in assay [6], in [7] and in assay [8] was “inactive” throughout. The inhibition result in [9], in assay [14] and in assay [15] was “inactive” throughout. In assay [3], the outcome was inactive. Further, the MIC entry in [4] and in assay [10] was “inactive” in each case. In addition, the “diameter of the inhibition zone (DIZ)” value in assay [11], in [12] and in assay [13] was “inactive” in each case.

Turning to `Cc1nc2ccccc2n1Cc1nnc(N2C(=O)C(Cl)C2c2ccccc2Cl)s1` (centres undefined), the inhibition result in assay [2], in assay [3], in assay [7], in assay [8] and in assay [9] was “Active” each time. Moreover, the MIC in assay [4] (MTCC 121, 24 h) is 200 µg/mL (≈ 450 µM); in [10] (ATCC 25922, 24 h), 100 µg/mL (≈ 225 µM). For the same molecule, the inhibition entry in assay [5], in assay [14] and in assay [15] was “inactive” each time. Also, the “diameter of the inhibition zone (DIZ)” value in assay [11], in assay [12] and in [13] was “inactive” in each case.
